Molecules are shown by their SMILES. ≈ marks a conversion by molar mass, not a printed value.

Format in all cases: functional
In one test the test system is Haemophilus influenzae. Description: Compound was tested for antibacterial activity against Hemophilus influenzae. A digest of the protocol: (§1)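 Inoculum made from colonies grown overnight on chocolate or blood agar, resuspended in liquid medium to 10' cfu/mL. Applied by Steers replicator to serial 2-fold peptide dilutions. Incubated overnight at 37 °C under 7% CO2. MIC = lowest concentration giving fewer than 10 colonies at 16-18 h.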

Test [1] concerns Staphylococcus epidermidis. Put plainly: Compound was tested for antibacterial activity against Staphylococcus epidermidis. An outline of the steps:
(§2)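 Agar dilution MIC on defined peptide susceptibility agar. Inoculum made by growing overnight in liquid peptide susceptibility medium, then diluting to about 1 × 10^7 cfu/mL. Applied by Steers replicator to plates carrying serial 2-fold peptide dilutions. Incubated overnight at 37 °C. MIC = lowest concentration allowing growth of fewer than 10 colonies after 16-18 h.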

The next test has as its system Streptococcus pyogenes. Description: Compound was tested for antibacterial activity against Streptococcus pyogenes. A digest of the protocol:
as §1

For another test, the system named is Morganella morganii. Description: Compound was tested for antibacterial activity against Morganella morganii. A digest of the protocol: as §2
The test system of the next test is Enterococcus faecalis. Description: Compound was tested for antibacterial activity against Streptococcus faecalis. A digest of the protocol: as §2
A further test concerns Enterobacter cloacae. Description: Compound was tested for antibacterial activity against Enterobacter cloacae. An outline of the steps: as §2
The next test concerns Shigella flexneri. Put plainly: Compound was tested for antibacterial activity against Shigella flexneri. An outline of the steps:
as §2

In another test the test system is Staphylococcus aureus. Description: Compound was tested for antibacterial activity against Staphylococcus aureus. A digest of the protocol:
as §2

The test system of the next test is Proteus mirabilis. Put plainly: Compound was tested for antibacterial activity against Proteus mirabilis. An outline of the steps:
as §2

A further test deals with Escherichia coli. Description: Compound was tested for antibacterial activity against Escherichia coli. A digest of the protocol:
as §2

The test system of the next test is Streptococcus agalactiae. Put plainly: Compound was tested for antibacterial activity against Streptococcus agalactiae. A digest of the protocol:
as §1

Turning to `CSCC[C@H](N)C(=O)N[C@@H](CCl)C(=O)N[C@@H](CCl)C(=O)O`, the MIC against Haemophilus influenzae is 0.39 µg/mL (≈ 1.08 µM); in test [1], 0.0125 µg/mL (≈ 0.0347 µM); against Streptococcus pyogenes, 6.25 µg/mL (≈ 17.3 µM); in the test with Morganella morganii, greater than 100 µg/mL; against Enterococcus faecalis it was 0.05 µg/mL (≈ 0.139 µM); against Enterobacter cloacae it was greater than 100 µg/mL. The MIC is 12.5 µg/mL (≈ 34.7 µM) against Shigella flexneri; 0.025 µg/mL (≈ 0.0694 µM) in the test on Staphylococcus aureus; greater than 100 µg/mL in the test with Proteus mirabilis; 1.56 µg/mL (≈ 4.33 µM) against Escherichia coli; less than 0.1 µg/mL with Streptococcus agalactiae.
On to `NC(=O)CC[C@H](N)C(=O)N[C@@H](CCl)C(=O)O`, for which the MIC is greater than 100 µg/mL with Haemophilus influenzae; 0.05 µg/mL (≈ 0.199 µM) in test [1]; less than 0.1 µg/mL in the test on Streptococcus pyogenes; 0.78 µg/mL (≈ 3.1 µM) against Enterococcus faecalis; greater than 100 µg/mL in the test with Shigella flexneri; 0.05 µg/mL (≈ 0.199 µM) against Staphylococcus aureus. Besides, the values for the MIC in the test with Proteus mirabilis, against Escherichia coli and against Streptococcus agalactiae were greater than 100 µg/mL, 1.56 µg/mL (≈ 6.2 µM) and 0.78 µg/mL (≈ 3.1 µM), respectively.
Consider `CC[C@H](C)[C@H](N)C(=O)N[C@@H](CCl)C(=O)O`, for which the MIC in the test on Haemophilus influenzae is 6.25 µg/mL (≈ 26.4 µM); in test [1], 0.05 µg/mL (≈ 0.211 µM); in the test on Streptococcus pyogenes it was less than 0.1 µg/mL; with Enterococcus faecalis it was less than 0.1 µg/mL; against Shigella flexneri, 25 µg/mL (≈ 106 µM); against Staphylococcus aureus it was 0.025 µg/mL (≈ 0.106 µM). Further, the MIC against Proteus mirabilis was 12.5 µg/mL (≈ 52.8 µM); in the test on Escherichia coli, 3.12 µg/mL (≈ 13.2 µM); in the test with Streptococcus agalactiae, 3.12 µg/mL (≈ 13.2 µM).
On to `C[C@H](N)C(=O)N[C@@H](C)C(=O)N[C@@H](CCl)C(=O)O`, for which the MIC with Haemophilus influenzae was greater than 100 µg/mL; in test [1], 0.025 µg/mL (≈ 0.0941 µM); in the test with Streptococcus pyogenes, 0.2 µg/mL (≈ 0.753 µM); with Enterococcus faecalis, greater than 100 µg/mL; in the test with Shigella flexneri it was greater than 100 µg/mL; against Staphylococcus aureus it was 0.025 µg/mL (≈ 0.0941 µM). Besides, the MIC with Escherichia coli is greater than 100 µg/mL; in the test on Streptococcus agalactiae, 12.5 µg/mL (≈ 47 µM).
As for `CC(C)C[C@H](N)C(=O)N[C@@H](CCl)C(=O)O`, the MIC was 6.25 µg/mL (≈ 26.4 µM) against Haemophilus influenzae; 0.0125 µg/mL (≈ 0.0528 µM) in test [1]; less than 0.1 µg/mL in the test on Streptococcus pyogenes; less than 0.1 µg/mL against Enterococcus faecalis; 50 µg/mL (≈ 211 µM) against Shigella flexneri; 0.025 µg/mL (≈ 0.106 µM) in the test with Staphylococcus aureus. For the same compound, the MIC is 25 µg/mL (≈ 106 µM) with Proteus mirabilis, 3.12 µg/mL (≈ 13.2 µM) in the test with Escherichia coli and 1.56 µg/mL (≈ 6.59 µM) against Streptococcus agalactiae.
As to `CN[C@@H](C)C(=O)N[C@@H](CCl)C(=O)O`, the MIC is 12.5 µg/mL (≈ 59.9 µM) against Haemophilus influenzae; 3.12 µg/mL (≈ 15 µM) in test [1]; 100 µg/mL (≈ 479 µM) against Enterococcus faecalis; 100 µg/mL (≈ 479 µM) in the test with Shigella flexneri; 0.39 µg/mL (≈ 1.87 µM) against Staphylococcus aureus; greater than 100 µg/mL in the test with Proteus mirabilis. The MIC against Escherichia coli and against Streptococcus agalactiae was 6.25 µg/mL (≈ 30 µM) in each case.
Turning to `O=C(O)[C@H](CCl)NC(=O)[C@@H]1CCCN1`, the MIC against Haemophilus influenzae is 25 µg/mL (≈ 113 µM); in test [1], 1.56 µg/mL (≈ 7.07 µM); against Streptococcus pyogenes, 6.25 µg/mL (≈ 28.3 µM); in the test with Enterococcus faecalis it was less than 0.1 µg/mL; in the test with Shigella flexneri it was greater than 100 µg/mL; with Staphylococcus aureus it was 0.39 µg/mL (≈ 1.77 µM). Also, the MIC in the test with Proteus mirabilis was greater than 100 µg/mL; in the test with Escherichia coli, 6.25 µg/mL (≈ 28.3 µM); in the test on Streptococcus agalactiae, 12.5 µg/mL (≈ 56.6 µM).
`CCCC[C@H](N)C(=O)N[C@@H](CCl)C(=O)O`: the MIC is 25 µg/mL (≈ 106 µM) against Haemophilus influenzae; 0.0125 µg/mL (≈ 0.0528 µM) in [1]; 25 µg/mL (≈ 106 µM) in the test with Streptococcus pyogenes; greater than 100 µg/mL in the test on Morganella morganii; 3.12 µg/mL (≈ 13.2 µM) against Enterococcus faecalis; 6.25 µg/mL (≈ 26.4 µM) in the test on Enterobacter cloacae. The MIC in the test on Shigella flexneri is 3.12 µg/mL (≈ 13.2 µM); in the test on Staphylococcus aureus, 0.0125 µg/mL (≈ 0.0528 µM); against Proteus mirabilis, greater than 100 µg/mL; against Escherichia coli, 3.12 µg/mL (≈ 13.2 µM); in the test on Streptococcus agalactiae, less than 0.1 µg/mL.
For the compound `CC[C@H](N)C(=O)N[C@@H](CCl)C(=O)O`, the MIC in the test on Haemophilus influenzae is less than 0.1 µg/mL; in [1] it was 0.025 µg/mL (≈ 0.12 µM); against Streptococcus pyogenes it was 12.5 µg/mL (≈ 59.9 µM); in the test on Morganella morganii, 50 µg/mL (≈ 240 µM); against Enterococcus faecalis it was 6.25 µg/mL (≈ 30 µM); against Enterobacter cloacae it was 25 µg/mL (≈ 120 µM). Moreover, the MIC with Shigella flexneri was 1.56 µg/mL (≈ 7.48 µM); in the test on Staphylococcus aureus, 0.025 µg/mL (≈ 0.12 µM); in the test on Proteus mirabilis, greater than 100 µg/mL; with Escherichia coli it was 1.56 µg/mL (≈ 7.48 µM); in the test with Streptococcus agalactiae, less than 0.1 µg/mL.
Take `N[C@@H](CCl)C(=O)N[C@@H](CCl)C(=O)N[C@@H](CCl)C(=O)O`: the MIC is 6.25 µg/mL (≈ 18.7 µM) in the test on Haemophilus influenzae; 0.1 µg/mL (≈ 0.299 µM) in test [1]; 0.39 µg/mL (≈ 1.17 µM) with Streptococcus pyogenes; less than 0.1 µg/mL with Enterococcus faecalis; 6.25 µg/mL (≈ 18.7 µM) in the test on Shigella flexneri; 0.2 µg/mL (≈ 0.598 µM) with Staphylococcus aureus. Moreover, the MIC with Escherichia coli was found to be 25 µg/mL (≈ 74.7 µM); against Streptococcus agalactiae, 0.78 µg/mL (≈ 2.33 µM).
`CC(C)[C@H](N)C(=O)N[C@@H](C)C(=O)N[C@@H](CCl)C(=O)O`: the MIC is greater than 100 µg/mL in the test on Haemophilus influenzae; 0.025 µg/mL (≈ 0.0851 µM) in test [1]; 0.1 µg/mL (≈ 0.34 µM) in the test on Streptococcus pyogenes; greater than 100 µg/mL against Enterococcus faecalis; greater than 100 µg/mL in the test on Shigella flexneri; 0.05 µg/mL (≈ 0.17 µM) with Staphylococcus aureus. The MIC against Escherichia coli was greater than 100 µg/mL; with Streptococcus agalactiae, 3.12 µg/mL (≈ 10.6 µM).
Consider `NCCC(=O)N[C@@H](CCl)C(=O)O`, for which the MIC was greater than 100 µg/mL in the test with Haemophilus influenzae; 6.25 µg/mL (≈ 32.1 µM) in [1]; greater than 100 µg/mL in the test with Enterococcus faecalis; greater than 100 µg/mL in the test on Shigella flexneri; 0.78 µg/mL (≈ 4.01 µM) in the test with Staphylococcus aureus; greater than 100 µg/mL against Proteus mirabilis. Further, the MIC against Escherichia coli and in the test on Streptococcus agalactiae was greater than 100 µg/mL throughout.
For the compound `CC(C)[C@H](N)C(=O)N[C@@H](CCl)C(=O)O`, the MIC with Haemophilus influenzae was 12.5 µg/mL (≈ 56.1 µM); in [1] it was less than 0.0125 µg/mL; in the test with Streptococcus pyogenes it was less than 0.1 µg/mL; against Enterococcus faecalis, less than 0.1 µg/mL; with Shigella flexneri, greater than 100 µg/mL; against Staphylococcus aureus, 0.025 µg/mL (≈ 0.112 µM). The values for the MIC against Proteus mirabilis, against Escherichia coli and with Streptococcus agalactiae were 100 µg/mL (≈ 449 µM), 1.56 µg/mL (≈ 7.01 µM) and 1.56 µg/mL (≈ 7.01 µM), respectively.
For the compound `N[C@@H](Cc1ccccc1)C(=O)N[C@@H](CCl)C(=O)O`, the MIC against Haemophilus influenzae is 12.5 µg/mL (≈ 46.2 µM); in test [1], 0.05 µg/mL (≈ 0.185 µM); against Streptococcus pyogenes, less than 0.1 µg/mL; with Enterococcus faecalis it was 0.39 µg/mL (≈ 1.44 µM); in the test with Shigella flexneri it was 100 µg/mL (≈ 369 µM); against Staphylococcus aureus, 0.05 µg/mL (≈ 0.185 µM). The values for the MIC in the test with Proteus mirabilis, against Escherichia coli and against Streptococcus agalactiae were 100 µg/mL (≈ 369 µM), 25 µg/mL (≈ 92.3 µM) and 6.25 µg/mL (≈ 23.1 µM), respectively.
For the compound `CSCC[C@H](N)C(=O)N[C@@H](CCl)C(=O)O`, the MIC in the test with Streptococcus pyogenes came out at 1.56 µg/mL (≈ 6.12 µM); against Morganella morganii it was 50 µg/mL (≈ 196 µM); against Proteus mirabilis, 50 µg/mL (≈ 196 µM).
In the case of `CSCC[C@H](N)C(=O)N[C@@H](C)C(=O)N[C@@H](CCl)C(=O)O`, the MIC is greater than 100 µg/mL against Haemophilus influenzae; 0.025 µg/mL (≈ 0.0767 µM) in test [1]; 25 µg/mL (≈ 76.7 µM) in the test with Streptococcus pyogenes; greater than 100 µg/mL with Morganella morganii; 6.25 µg/mL (≈ 19.2 µM) with Enterococcus faecalis; greater than 100 µg/mL in the test on Enterobacter cloacae. Besides, the MIC against Shigella flexneri was greater than 100 µg/mL; in the test with Staphylococcus aureus it was 0.05 µg/mL (≈ 0.153 µM); in the test with Proteus mirabilis it was greater than 100 µg/mL; against Escherichia coli, greater than 100 µg/mL; against Streptococcus agalactiae, less than 0.1 µg/mL.
In the test on Staphylococcus aureus, `CCC[C@H](N)C(=O)N[C@@H](CCl)C(=O)O` yielded an MIC of 0.25 µg/mL (≈ 1.12 µM).
As for `NCC(=O)N[C@@H](CCl)C(=O)O`, the MIC was 0.2 µg/mL (≈ 1.11 µM) against Haemophilus influenzae; 0.05 µg/mL (≈ 0.277 µM) in test [1]; 0.05 µg/mL (≈ 0.277 µM) against Streptococcus pyogenes; greater than 100 µg/mL against Morganella morganii; greater than 100 µg/mL against Enterococcus faecalis; 1.56 µg/mL (≈ 8.64 µM) in the test on Enterobacter cloacae. For the same compound, the MIC was 1.56 µg/mL (≈ 8.64 µM) against Shigella flexneri; 0.025 µg/mL (≈ 0.138 µM) with Staphylococcus aureus; greater than 100 µg/mL in the test on Proteus mirabilis; 3.12 µg/mL (≈ 17.3 µM) in the test on Escherichia coli; 0.39 µg/mL (≈ 2.16 µM) in the test with Streptococcus agalactiae.

These data come from ChEMBL document CHEMBL1123250, “Chloroalanyl antibiotic peptides: antagonism of their antimicrobial effects by L-alanine and L-alanyl peptides in gram-negative bacteria” (1986).
